{"source": "ChEMBL document CHEMBL4706499", "about": "“PTG-0861: A novel HDAC6-selective inhibitor as a therapeutic strategy in acute myeloid leukaemia” (Eur J Med Chem, 2020)", "key": {"Fibroblast [1]": {"system": "Fibroblast", "test": "Cytotoxicity against human fibroblasts measured after 72 hrs by spectrophotometer method", "assay_type": "cell-based"}, "[2]": {"test": "Cytotoxicity against human MRC9 cells measured after 72 hrs by spectrophotometer method", "assay_type": "cell-based", "conditions": "MRC9, 72 h"}, "[3]": {"target": "T1, Protein deacetylase HDAC6 (Homo sapiens) (UniProt Q9UBN7)", "T1 sequence (whole entry)": "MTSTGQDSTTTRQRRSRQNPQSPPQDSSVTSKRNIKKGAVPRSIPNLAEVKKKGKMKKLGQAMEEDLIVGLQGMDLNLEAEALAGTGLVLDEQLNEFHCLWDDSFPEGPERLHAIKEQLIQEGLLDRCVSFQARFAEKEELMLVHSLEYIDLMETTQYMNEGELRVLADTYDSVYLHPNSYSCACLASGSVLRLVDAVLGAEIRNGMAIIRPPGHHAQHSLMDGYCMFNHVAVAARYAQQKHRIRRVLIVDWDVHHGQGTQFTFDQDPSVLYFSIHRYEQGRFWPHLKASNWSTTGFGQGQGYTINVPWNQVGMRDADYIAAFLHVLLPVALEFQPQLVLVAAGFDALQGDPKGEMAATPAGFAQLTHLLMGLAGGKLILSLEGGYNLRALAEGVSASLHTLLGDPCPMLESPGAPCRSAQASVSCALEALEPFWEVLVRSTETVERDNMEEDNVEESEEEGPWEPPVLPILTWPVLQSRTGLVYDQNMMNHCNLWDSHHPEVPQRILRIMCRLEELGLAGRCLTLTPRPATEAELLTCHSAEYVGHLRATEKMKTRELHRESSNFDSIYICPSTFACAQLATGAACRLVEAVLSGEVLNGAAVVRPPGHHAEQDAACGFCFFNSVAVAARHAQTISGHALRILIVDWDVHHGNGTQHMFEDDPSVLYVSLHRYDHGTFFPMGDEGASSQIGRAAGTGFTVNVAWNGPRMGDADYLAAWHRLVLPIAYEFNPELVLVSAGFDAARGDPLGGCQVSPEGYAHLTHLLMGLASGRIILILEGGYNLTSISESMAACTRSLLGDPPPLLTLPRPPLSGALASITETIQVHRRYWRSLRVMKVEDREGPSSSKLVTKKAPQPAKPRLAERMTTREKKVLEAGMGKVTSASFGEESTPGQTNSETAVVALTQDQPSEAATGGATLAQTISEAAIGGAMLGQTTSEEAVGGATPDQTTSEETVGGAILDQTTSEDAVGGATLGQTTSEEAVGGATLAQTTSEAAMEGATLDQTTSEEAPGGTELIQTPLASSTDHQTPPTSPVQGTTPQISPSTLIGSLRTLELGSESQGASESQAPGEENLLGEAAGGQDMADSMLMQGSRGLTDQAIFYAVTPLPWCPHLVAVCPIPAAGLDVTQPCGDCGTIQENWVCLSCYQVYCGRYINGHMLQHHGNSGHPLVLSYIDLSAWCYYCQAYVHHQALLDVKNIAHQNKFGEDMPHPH", "test": "Inhibition of HDAC6 in human MV4-11 cells assessed as increase in acetylation of alpha tubulin at 0.5 uM measured after 6 hrs by Western blot assay relative to histone H4 acetylation", "assay_type": "cell-based", "procedure,_shortened": "(§1)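 MV4-11 cells were exposed to a range of concentrations for 6 h. Protein extracts were run on SDS-PAGE and immunoblotted for acetylated α-tubulin, acetylated histone H3 and acetylated histone H4, with HSC70 as the loading reference. A representative blot of three independent experiments is shown.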"}, "MV4-11 [4]": {"system": "MV4-11", "test": "Cytotoxicity against human MV4-11 cells measured after 72 hrs by spectrophotometer method", "assay_type": "functional, cell-based", "conditions": "MV4-11, 72 h"}, "Histone deacetylase 6": {"target": "T2, Histone deacetylase 6 (Danio rerio, UniProt F8W4B7)", "T2 sequence (F8W4B7 whole entry)": "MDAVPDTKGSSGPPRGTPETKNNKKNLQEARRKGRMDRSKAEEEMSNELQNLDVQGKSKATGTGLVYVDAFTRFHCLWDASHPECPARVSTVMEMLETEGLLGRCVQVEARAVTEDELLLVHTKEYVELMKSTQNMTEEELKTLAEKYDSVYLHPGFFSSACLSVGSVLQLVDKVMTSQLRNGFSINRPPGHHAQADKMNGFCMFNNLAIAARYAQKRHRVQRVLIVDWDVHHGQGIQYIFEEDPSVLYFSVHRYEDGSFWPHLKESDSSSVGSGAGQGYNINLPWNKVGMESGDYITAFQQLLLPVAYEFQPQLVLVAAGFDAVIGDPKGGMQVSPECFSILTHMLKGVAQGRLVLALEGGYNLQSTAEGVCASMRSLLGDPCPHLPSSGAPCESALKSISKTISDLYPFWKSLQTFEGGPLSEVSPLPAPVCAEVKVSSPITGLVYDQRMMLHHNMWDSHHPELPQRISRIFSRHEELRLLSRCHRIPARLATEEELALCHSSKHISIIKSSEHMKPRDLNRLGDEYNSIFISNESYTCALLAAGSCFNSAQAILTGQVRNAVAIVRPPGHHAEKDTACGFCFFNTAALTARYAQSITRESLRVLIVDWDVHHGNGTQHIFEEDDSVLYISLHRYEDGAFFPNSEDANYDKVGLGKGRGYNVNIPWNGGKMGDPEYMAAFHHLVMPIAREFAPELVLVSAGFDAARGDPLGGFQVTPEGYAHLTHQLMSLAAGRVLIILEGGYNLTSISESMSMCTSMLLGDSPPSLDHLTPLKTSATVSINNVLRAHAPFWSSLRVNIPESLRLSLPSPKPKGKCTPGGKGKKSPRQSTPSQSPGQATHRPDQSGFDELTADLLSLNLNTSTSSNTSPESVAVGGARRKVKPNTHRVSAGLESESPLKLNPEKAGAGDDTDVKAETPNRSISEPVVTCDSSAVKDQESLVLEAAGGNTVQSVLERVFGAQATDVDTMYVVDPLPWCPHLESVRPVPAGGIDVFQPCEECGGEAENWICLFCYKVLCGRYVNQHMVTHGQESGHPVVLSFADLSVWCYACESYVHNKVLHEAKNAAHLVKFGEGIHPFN", "test": "Inhibition of N-terminal 6 His-SUMO tagged Zebrafish HDAC6 CD2 domain expressed in Escherichia coli BL21(DE3) RILP pretreated for 10 mins before FITC-M344 addition and measured after 10 mins by fluorescence polarization competition assay"}, "[5]": {"target": "T1, Protein deacetylase HDAC6 (Homo sapiens)", "test": "Inhibition of HDAC6 in human MV4-11 cells assessed as increase in acetylation of alpha tubulin at 0.5 uM measured after 6 hrs by Western blot assay relative to histone H3 acetylation", "assay_type": "cell-based", "procedure,_shortened": "as §1"}, "MV4-11 [6]": {"system": "MV4-11", "test": "Induction of apoptosis in human MV4-11 cells assessed as late apoptotic cells at 4 microM measured after 18 hrs by Annexin V/Propidium iodide stain based Flow cytometry assay (reference value: 4.91%)", "assay_type": "functional"}, "Fibroblast [7]": {"system": "Fibroblast", "test": "Cytotoxicity against pooled human fibroblasts measured after 72 hrs by spectrophotometer method", "assay_type": "cell-based"}, "RPMI-8226": {"system": "RPMI-8226", "test": "Cytotoxicity against human RPMI-8226 cells measured after 72 hrs by spectrophotometer method", "assay_type": "functional, cell-based", "conditions": "RPMI-8226, 72 h"}, "[8]": {"target": "Class 1 histone deacetylase (Homo sapiens) (UniProt Q13547+O15379+Q92769+Q9BY41)", "sequence (O15379 whole entry, looked up)": "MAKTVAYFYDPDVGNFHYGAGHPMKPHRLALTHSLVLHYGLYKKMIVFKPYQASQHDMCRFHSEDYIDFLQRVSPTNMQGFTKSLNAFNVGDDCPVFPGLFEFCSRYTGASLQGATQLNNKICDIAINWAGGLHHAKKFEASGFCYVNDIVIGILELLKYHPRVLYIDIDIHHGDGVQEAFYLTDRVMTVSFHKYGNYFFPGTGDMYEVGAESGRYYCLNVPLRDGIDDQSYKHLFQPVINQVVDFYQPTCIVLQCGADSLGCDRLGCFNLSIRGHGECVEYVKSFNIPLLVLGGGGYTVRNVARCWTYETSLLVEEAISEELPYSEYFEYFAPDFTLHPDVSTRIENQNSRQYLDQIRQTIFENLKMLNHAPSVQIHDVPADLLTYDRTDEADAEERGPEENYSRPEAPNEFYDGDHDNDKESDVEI", "sequence (Q13547 whole entry, looked up)": "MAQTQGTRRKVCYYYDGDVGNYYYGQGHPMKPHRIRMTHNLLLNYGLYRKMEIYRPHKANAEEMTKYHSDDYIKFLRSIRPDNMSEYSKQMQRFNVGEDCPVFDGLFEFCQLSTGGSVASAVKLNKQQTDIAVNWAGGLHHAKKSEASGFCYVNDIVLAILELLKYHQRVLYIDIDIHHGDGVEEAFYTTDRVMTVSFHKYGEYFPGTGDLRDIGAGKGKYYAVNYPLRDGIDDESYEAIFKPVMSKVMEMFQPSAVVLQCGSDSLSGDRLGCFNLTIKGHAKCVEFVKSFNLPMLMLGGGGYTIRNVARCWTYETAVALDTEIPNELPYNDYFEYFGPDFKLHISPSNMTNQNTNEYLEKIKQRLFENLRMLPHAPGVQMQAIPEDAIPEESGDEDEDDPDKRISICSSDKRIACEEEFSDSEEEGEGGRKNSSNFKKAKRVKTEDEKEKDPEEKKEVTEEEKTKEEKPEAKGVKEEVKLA", "sequence (Q92769 whole entry, looked up)": "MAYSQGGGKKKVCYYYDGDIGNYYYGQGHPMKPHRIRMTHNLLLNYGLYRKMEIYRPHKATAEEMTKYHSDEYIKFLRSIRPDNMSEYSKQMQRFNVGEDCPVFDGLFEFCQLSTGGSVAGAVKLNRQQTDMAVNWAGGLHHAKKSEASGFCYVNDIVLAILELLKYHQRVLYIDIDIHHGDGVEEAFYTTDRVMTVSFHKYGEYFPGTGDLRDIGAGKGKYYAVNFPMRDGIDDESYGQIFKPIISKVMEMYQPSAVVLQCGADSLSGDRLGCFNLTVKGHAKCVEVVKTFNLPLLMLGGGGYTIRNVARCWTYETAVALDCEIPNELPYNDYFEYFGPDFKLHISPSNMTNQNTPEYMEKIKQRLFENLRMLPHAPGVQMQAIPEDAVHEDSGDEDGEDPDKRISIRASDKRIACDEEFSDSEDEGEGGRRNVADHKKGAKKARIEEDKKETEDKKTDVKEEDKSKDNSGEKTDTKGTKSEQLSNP", "sequence (Q9BY41 whole entry, looked up)": "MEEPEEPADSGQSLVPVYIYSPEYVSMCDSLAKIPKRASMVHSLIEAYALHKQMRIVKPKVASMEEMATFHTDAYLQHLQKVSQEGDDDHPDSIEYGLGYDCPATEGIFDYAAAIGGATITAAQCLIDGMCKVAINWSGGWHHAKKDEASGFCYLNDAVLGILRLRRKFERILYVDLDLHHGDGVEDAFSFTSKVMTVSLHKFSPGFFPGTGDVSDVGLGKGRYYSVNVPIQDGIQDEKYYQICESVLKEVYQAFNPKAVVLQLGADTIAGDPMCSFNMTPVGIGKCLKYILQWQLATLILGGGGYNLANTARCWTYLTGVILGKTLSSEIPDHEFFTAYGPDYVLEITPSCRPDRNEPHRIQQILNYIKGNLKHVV", "test": "Inhibition of HDAC class 1 in human MV4-11 cells assessed as upregulation of acetylation of H3 histone at 5 uM measured after 6 hrs by Western blot assay", "assay_type": "cell-based", "procedure,_shortened": "as §1"}, "MM1.S": {"system": "MM1.S", "test": "Cytotoxicity against human MM1.S cells measured after 72 hrs by spectrophotometer method", "assay_type": "functional, cell-based"}, "HUVEC": {"system": "HUVEC", "test": "Cytotoxicity against human HUVEC cells measured after 72 hrs by spectrophotometer method", "assay_type": "cell-based"}, "[9]": {"test": "Selectivity ratio of IC50 for full length recombinant human HDAC3 to IC50 for full length recombinant human HDAC6"}, "[10]": {"test": "Cytotoxicity against human MRC9 cells", "assay_type": "functional, cell-based"}}, "note": "Activity calls are given as the source filed them. The calls are words filed in the database; no cut-off is given here.", "data": [{"smiles": "O=C(CCCCCCNC(=O)c1cnc(N(c2ccccc2)c2ccccc2Cl)nc1)NO", "note": "[CITARINOSTAT]", "values": [{"measurement": "IC50", "setting": "Fibroblast [1]", "value": 5700, "unit": "nM"}, {"measurement": "IC50", "setting": "[2]", "value": "> 25000", "unit": "nM"}, {"measurement": "Activity", "setting": "[3]", "value": "Active"}, {"measurement": "IC50", "setting": "MV4-11 [4]", "value": 1240, "unit": "nM"}, {"measurement": "IC50", "setting": "Histone deacetylase 6", "value": 154, "unit": "nM"}, {"measurement": "Activity", "setting": "[5]", "value": "Active"}, {"measurement": "Activity", "setting": "MV4-11 [6]", "value": 17, "unit": "%"}, {"measurement": "IC50", "setting": "Fibroblast [7]", "value": 7400, "unit": "nM"}, {"measurement": "IC50", "setting": "RPMI-8226", "value": 3160, "unit": "nM"}, {"measurement": "inhibition", "setting": "[8]", "value": "Active"}, {"measurement": "IC50", "setting": "MM1.S", "value": 1520, "unit": "nM"}, {"measurement": "IC50", "setting": "HUVEC", "value": 4900, "unit": "nM"}]}, {"smiles": "O=C(CCCCCCNC(=O)c1cnc(N(c2ccccc2)c2ccccc2)nc1)NO", "note": "[RICOLINOSTAT]", "values": [{"measurement": "IC50", "setting": "[2]", "value": "> 15000", "unit": "nM"}, {"measurement": "IC50", "setting": "MV4-11 [4]", "value": 656, "unit": "nM"}, {"measurement": "IC50", "setting": "Histone deacetylase 6", "value": 90, "unit": "nM"}]}, {"smiles": "CC(C)(C)c1ccc(C(=O)Nc2ccc(C(=O)NO)cc2)cc1", "values": [{"measurement": "IC50", "setting": "[2]", "value": "> 25000", "unit": "nM"}, {"measurement": "IC50", "setting": "Histone deacetylase 6", "value": 269, "unit": "nM"}, {"measurement": "Ratio IC50", "setting": "[9]", "value": 7.66}, {"measurement": "IC50", "setting": "[10]", "value": "> 25000", "unit": "nM"}]}]}
